For one data set, the system named is Staphylococcus aureus. The data set is described as follows: Antibacterial activity against Staphylococcus aureus ATCC 29213 after 16 to 22 hrs by broth microdilution method. The format is functional. The procedure, abridged: (§1)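 Broth microdilution per the CLSI approved standard (sixth edition), using two-fold serial dilutions of compound in Mueller–Hinton broth. Stocks at 5 mg/ml in DMF. Inoculum came from a direct colony suspension adjusted by turbidity to about 5 × 10⁴ CFU/well final. Trays were incubated at 35 °C for 16–22 h. MIC is the lowest concentration completely inhibiting growth (99% inhibition).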
For orientation: Dilution methods test growth across graded concentrations, often in twofold steps.

For data set [1], the system named is Streptococcus pneumoniae. The data set is described as follows: Antibacterial activity against erythromycin-susceptible Streptococcus pneumoniae after 16 to 22 hrs by broth microdilution method. The format is functional. The procedure, abridged:
(§2)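 Streptococci tested by CLSI broth microdilution in Mueller–Hinton broth with 5% horse serum, using two-fold serial dilutions. Compounds were dissolved in DMF at 5 mg/ml (stock). Inoculum was a turbidity-adjusted direct colony suspension giving about 5 × 10⁴ CFU/well. Trays were held at 35 °C for 16–22 h. MIC is the lowest concentration completely inhibiting growth (99%).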

Data set [2] deals with Streptococcus pneumoniae. The data set is described as follows: Antibacterial activity against efflux-mediated macrolide-resistant Streptococcus pneumoniae after 16 to 22 hrs by broth microdilution method. The data set is classed as functional. The procedure, abridged: (§3)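 Two-fold serial dilutions in microdilution trays, following the CLSI dilution standard for aerobic bacteria. Medium was Mueller–Hinton broth with 5% horse serum for streptococci. Stocks were made at 5 mg/ml in DMF. Inoculum came from a direct colony suspension adjusted by turbidity to about 5 × 10⁴ CFU/well final. Incubation was at 35 °C for 16–22 h. MIC is the lowest concentration completely inhibiting growth (99% inhibition).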

In data set [3] the test system is Streptococcus pneumoniae. Description: Antibacterial activity against constitutive macrolide-lincosamide-streptogramin-resistant Streptococcus pneumoniae after 16 to 22 hrs by broth microdilution method. The format is functional. The procedure, abridged: as §3
Data set [4] concerns Streptococcus pyogenes. Description: Antibacterial activity against erythromycin-susceptible Streptococcus pyogenes after 16 to 22 hrs by broth microdilution method. The format is functional. The procedure, abridged:
as §2

In data set [5] the test system is Streptococcus pyogenes. Description: Antibacterial activity against inducible macrolide-lincosamide-streptogramin-resistant Streptococcus pyogenes 16 to 22 hrs by broth microdilution method. The data set is classed as functional. A digest of the protocol:
as §3

Data set [6] relates to Streptococcus pyogenes. Description: Antibacterial activity against efflux-mediated macrolide-resistance Streptococcus pyogenes after 16 to 22 hrs by broth microdilution method. The format is functional. The procedure, abridged: as §3
The next data set has as its system Moraxella catarrhalis. The data set is described as follows: Antibacterial activity against Moraxella catarrhalis ATCC 23246 after 16 to 22 hrs by broth dilution method. The format is functional. The procedure, abridged:
as §1

In a further data set the test system is Haemophilus influenzae. Description: Antibacterial activity against Haemophilus influenzae ATCC 49247 after 16 to 22 hrs by broth dilution method. The data set is classed as functional. A digest of the protocol: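 Microdilution trays following the CLSI standard, with two-fold serial dilutions in supplemented broth suited to H. influenzae. DMF stocks at 5 mg/ml. Inoculum prepared from a turbidity-adjusted direct colony suspension to about 5 × 10⁴ CFU/well final. Incubated at 35 °C for 16–22 h. MIC is the lowest concentration giving complete (99%) growth inhibition.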

The subject of the next data set is Enterococcus faecalis. Description: Antibacterial activity against Enterococcus faecalis ATCC 29212 after 16 to 22 hrs by broth dilution method. The data set is classed as functional. A digest of the protocol: as §1
Another data set concerns Escherichia coli. The data set is described as follows: Antibacterial activity against Escherichia coli ATCC 25922 after 16 to 22 hrs by broth dilution method. The format is functional. The procedure, abridged:
as §1

Data set [7] is described as follows: Chemical stability in 0.01 M artificial gastric juice assessed as half life at 37 degC. The data set is classed as physicochemical. The procedure, abridged:
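Acid degradation followed as pseudo-first-order kinetics. Rate constants came from an exponential fit of reactant concentration versus time, and t1/2 was calculated from k.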

By half-life is commonly meant how long it takes for the measured level to halve.

In brackets after ≈: the same amount, converted by molar mass.

Take `CC[C@H]1OC(=O)[C@H](C)[C@@H](O[C@H]2C[C@@](C)(OC)[C@@H](O)[C@H](C)O2)[C@H](C)[C@@H](O[C@@H]2O[C@H](C)C[C@H](N(C)C)[C@H]2O)[C@](C)(O)C[C@@H](C)CN(CCCN(CCC#N)C(=O)Nc2cccc3ccccc23)[C@H](C)[C@@H](O)[C@]1(C)O`: the MIC against Staphylococcus aureus was 1 µg/mL (≈ 0.986 µM); in the data set with Streptococcus pneumoniae [1], no more than 0.125 µg/mL; in the data set on Streptococcus pneumoniae [2], 16 µg/mL (≈ 15.8 µM); against Streptococcus pneumoniae [3], 64 µg/mL (≈ 63.1 µM); against Streptococcus pyogenes [4], no more than 0.125 µg/mL; against Streptococcus pyogenes [5] it was 8 µg/mL (≈ 7.89 µM). In addition, the MIC was 8 µg/mL (≈ 7.89 µM) against Streptococcus pyogenes [6]; 0.5 µg/mL (≈ 0.493 µM) against Moraxella catarrhalis; 4 µg/mL (≈ 3.94 µM) in the data set on Haemophilus influenzae; 16 µg/mL (≈ 15.8 µM) against Enterococcus faecalis; 8 µg/mL (≈ 7.89 µM) against Escherichia coli. Further, in data set [7], the half-life turned out to be 1.8 h.

Regarding `CC[C@H]1OC(=O)[C@H](C)[C@@H](O[C@H]2C[C@@](C)(OC)[C@@H](O)[C@H](C)O2)[C@H](C)[C@@H](O[C@@H]2O[C@H](C)C[C@H](N(C)C)[C@H]2O)[C@](C)(O)C[C@@H](C)CN(CCCNC(=O)Nc2cccc3ccccc23)[C@H](C)[C@@H](O)[C@]1(C)O`, the MIC in the data set on Staphylococcus aureus is 0.5 µg/mL (≈ 0.52 µM); against Streptococcus pneumoniae [1], no more than 0.125 µg/mL; with Streptococcus pneumoniae [2], 4 µg/mL (≈ 4.16 µM); with Streptococcus pneumoniae [3] it was greater than 64 µg/mL; against Streptococcus pyogenes [4] it was no more than 0.125 µg/mL; against Streptococcus pyogenes [5] it was 2 µg/mL (≈ 2.08 µM). Further, the MIC against Streptococcus pyogenes [6] worked out at 4 µg/mL (≈ 4.16 µM); with Moraxella catarrhalis it was 0.5 µg/mL (≈ 0.52 µM); with Haemophilus influenzae, 1 µg/mL (≈ 1.04 µM); in the data set with Enterococcus faecalis it was 4 µg/mL (≈ 4.16 µM); in the data set with Escherichia coli it was 8 µg/mL (≈ 8.32 µM). In data set [7], the half-life came out at 1.98 h.

These data come from ChEMBL document CHEMBL1153576, “Novel ureas and thioureas of 15-membered azalides with antibacterial activity against key respiratory pathogens” (Eur J Med Chem, 2009).
